Test results: ChEMBL document CHEMBL4732044, “Discovery of a promising agent IQZ23 for the treatment of obesity and related metabolic disorders” (Eur J Med Chem, 2020)
The source made the active and inactive calls. No cut-off for these calls is given here.

Key:
[1] = system: C2C12; assay: Activation of AMPK pathway in mouse C2C12 cells assessed as increase in glucose uptake at 0.3 to 1 uM after 6 hrs in presence of insulin by 2-NBDG/Hoechst 33342 staining based Confocal microscopic method; assay type: cell-based; details: filed as activator, dose 0.3-1 µM
In short: (§1)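 C2C12 myoblasts kept in DMEM with 10% FBS and 1% penicillin/streptomycin at 37 °C under 5% CO2.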

[2] = system: Mus musculus; assay: Antiobesity activity in high fat diet-induced obese C57BL/6J mouse model assessed as decrease in AUC of ITT at 20 mg/kg, ip administered for every other days for 6 weeks by ITT method; assay type: functional, organism-based
In short: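 Male C57BL/6J mice on HFC diet dosed i.p. For GTT, after 3 weeks of treatment: 6 h fast, then i.p. glucose 2 g/kg. For ITT, after 6 weeks: 6 h fast, then i.p. insulin 0.4 U/mouse. Tail-vein glucose measured at 0, 15, 30, 60 and 120 min; AUC calculated.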

[3] = target: RAC-alpha serine/threonine-protein kinase (Mus musculus) (UniProt P31750); assay: Activation of AKT in mouse C2C12 cells assessed as AKT phosphorylation at […] 308 residue at 1 uM after 6 hrs by Western blot analysis; assay type: cell-based; in short: as §1
[4] = system: 3T3-L1; assay: Inhibition of mouse 3T3-L1 cells adipocyte differentiation assessed as reduction in adipogenic cocktail-induced ACC protein expression at 0.3 to 1 uM after 6 days by Western blot analysis; assay type: functional, cell-based; details: dose 0.3-1 µM, time 6.0 day
In short: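 3T3-L1 preadipocytes were differentiated with cocktail for 3 days, then insulin medium for 3 days, with compound (0.3 or 1 µM) present throughout. Cells were harvested on day 6 and proteins measured by Western blot, with densitometry normalized to actin.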

[5] = Toxicity in ip dosed C57BL/6J mouse administered for every other days for 6 weeks; assay type: organism-based; details: in vivo
In short: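 Male C57BL/6J mice (7–8 weeks) were fed an HFC diet (60% fat, 1% cholesterol) from week 1 and given 20 mg/kg i.p. every other day for 6 weeks from week 9, in saline with 10% ethanol and 10% castor oil, against a vehicle group. At the end, after a 6 h fast under ketamine/xylazine, plasma was taken for auto-analyzer ALT, AST, TBIL, ALB, BUN and creatinine, and tissues were weighed.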

[6] = system: Mus musculus; assay: Antiobesity activity in high fat diet-induced obese C57BL/6J mouse model assessed as blood urea nitrogen level at 20 mg/kg, ip administered for every other days for 6 weeks by auto-analyzer method (reference value: 14.6 +/- 1.4 mM); assay type: functional
[7] = system: Mus musculus; assay: Antiobesity activity in high fat diet-induced obese C57BL/6J mouse model assessed as TG level at 20 mg/kg, ip administered for every other days for 6 weeks by auto-analyzer method (reference value: 1.2 +/- 0.02 mM); assay type: functional
In short: (§2)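 Male C57BL/6J mice (7–8 weeks) fed HFC diet (60% fat, 1% cholesterol) for up to 14 weeks. From week 9, given 20 mg/kg i.p. every other day for 6 weeks in saline with 10% ethanol and 10% castor oil, or vehicle. Body weight and food intake recorded daily. At end, mice fasted 6 h, anesthetized, and blood collected into EDTA. Plasma chemistry run on an auto-analyzer; insulin by ultra-sensitive ELISA.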

[8] = AUC(0 to infinity) in Sprague-Dawley rat at 2 mg/kg, iv up to 24 hrs by LC-MS/MS analysis; assay type: ADME, organism-based; design: route intravenous, dose 2 mg/kg, time <=24; details: in vivo
In short: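 Male Sprague-Dawley rats (180-220 g, n = 3) received a single intravenous dose of 2 mg/kg in ethanol/saline (5:95). Blood was sampled at 0, 30 min, 1, 2, 4, 8, 12 and 24 h after dosing and centrifuged to plasma. Plasma drug levels were measured by LC-MS/MS, and pharmacokinetic parameters were calculated from the concentration-time data.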

[9] = system: Mus musculus; assay: Antiobesity activity in high fat diet-induced obese C57BL/6J mouse model assessed as decrease in liver weight at 20 mg/kg, ip administered for every other days for 6 weeks; assay type: functional, organism-based
[10] = system: Mus musculus; assay: Antiobesity activity in high fat diet-induced obese C57BL/6J mouse model assessed as insulin level at 20 mg/kg, ip administered for every other days for 6 weeks by ELISA (reference value: 3.5 +/- 0.6 ng/ml); assay type: functional; in short: as §2
[11] = Apparent volume of distribution in Sprague-Dawley rat at 2 mg/kg, iv up to 24 hrs by LC-MS/MS analysis; assay type: ADME, organism-based; details: in vivo, read-out: Vz
In short: (§3)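 Male SD rats (180–220 g, n = 3) received compound in ethanol/saline (5:95), either intravenously at 2 mg/kg or intragastrically at 5 mg/kg. Plasma was sampled at 0, 0.5, 1, 2, 4, 8, 12 and 24 h. Concentrations were measured by LC-MS/MS, and PK parameters were calculated from the concentration–time data.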

[12] = system: C2C12; assay: Activation of AMPK pathway in mouse C2C12 cells assessed as increase in glucose uptake at 1 uM after 6 hrs in presence of LY-294002 by 2-NBDG/Hoechst 33342 staining based Confocal microscopic method; assay type: cell-based; details: filed as activator; in short: as §1
[13] = system: 3T3-L1; assay: Activation of AMPK pathway in adipogenic cocktail-induced mouse 3T3-L1 cells assessed as decrease in ATP level at 0.3 to 1 uM after 24 hrs; assay type: cell-based; details: filed as activator, dose 0.3-1 µM
In short: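 Confluent 3T3-L1 pre-adipocytes exposed to adipogenic cocktail (0.5 mM IBMX, 100 ng/mL dexamethasone, 2 µg/mL insulin) with compound at 0.3 or 1 µM for 24 h. ATP quantified with a commercial luminescent kit and normalized to protein.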

[14] = Clearance in Sprague-Dawley rat at 2 mg/kg, iv up to 24 hrs by LC-MS/MS analysis; assay type: ADME, organism-based; details: in vivo; in short: as §3
[15] = system: Mus musculus; assay: Antiobesity activity in high fat diet-induced obese C57BL/6J mouse model assessed as total bilirubin level at 20 mg/kg, ip administered for every other days for 6 weeks by auto-analyzer method (reference value: 1.3 +/- 0.12 mM); assay type: functional
[16] = Clearance in Sprague-Dawley rat at 2 mg/kg, iv up to 24 hrs by LC-MS/MS analysis; details: in vivo
[17] = system: 3T3-L1; assay: Activation of AMPK pathway in mouse 3T3-L1 cells assessed as increase in NRF2 mRNA expression at 1 uM after 24 hrs by RT-qPCR analysis; assay type: cell-based; details: filed as activator
[18] = AUC(0 to infinity) in Sprague-Dawley rat at 2 mg/kg, iv up to 24 hrs by LC-MS/MS analysis; details: in vivo
[19] = system: 3T3-L1; assay: Lipid lowering activity in mouse 3T3-L1 cells assessed as adipogenic cocktail-induced triglyceride levels at 1 uM incubated for 6 days by GPO-POD assay relative to control; assay type: functional; details: time 6 day
In short: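 Confluent 3T3-L1 cells were treated from day 0 in cocktail (IBMX, dexamethasone, insulin) for 3 days, then re-dosed in insulin medium for 3 more days. For dose–response, concentrations were 0–10 µM (0.01, 0.1, 0.3, 1, 3, 10). On day 6, cells were lysed in 0.2% Triton X-100 and TG was measured by GPO-POD and normalized to BCA protein as % of control. EC50 was fitted from the dose–response. N = 4.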

[20] = system: C2C12; assay: Activation of AMPK pathway in mouse C2C12 cells assessed as increase in glucose uptake at 1 uM after 6 hrs by 2-NBDG/Hoechst 33342 staining based Confocal microscopic method; assay type: cell-based; details: filed as activator; in short: as §1

Sequence of RAC-alpha serine/threonine-protein kinase (Mus musculus) (P31750 whole entry): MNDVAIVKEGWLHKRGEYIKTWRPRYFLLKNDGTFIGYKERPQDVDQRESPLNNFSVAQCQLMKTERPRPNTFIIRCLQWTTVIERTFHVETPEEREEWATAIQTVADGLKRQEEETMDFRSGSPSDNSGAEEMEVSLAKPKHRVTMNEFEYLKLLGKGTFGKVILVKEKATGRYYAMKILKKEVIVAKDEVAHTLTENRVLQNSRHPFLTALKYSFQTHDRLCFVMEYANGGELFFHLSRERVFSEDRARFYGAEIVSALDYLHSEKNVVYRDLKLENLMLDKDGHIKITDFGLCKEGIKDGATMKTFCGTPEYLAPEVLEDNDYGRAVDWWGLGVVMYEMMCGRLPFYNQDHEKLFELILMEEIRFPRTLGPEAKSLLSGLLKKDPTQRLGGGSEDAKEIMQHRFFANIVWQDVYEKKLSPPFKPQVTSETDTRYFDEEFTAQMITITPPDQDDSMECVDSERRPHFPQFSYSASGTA

Compound | Activity [1] | Activity [2] | Activity [3] | inhibition [4] | LD50 at 1008 h [5] | Activity [6] | Activity [7] | AUC(0-inf) [8] | Activity [9] | Activity [10] | Vd [11] | Activity [12] | Activity [13] | clearance [14] | Activity [15] | clearance [16] | Activity [17] | AUC(0-inf) [18] | Activity [19] | Activity [20]
COc1ccc2[nH]c(-c3nc(NCCCCN4CCCC4)c4ccccc4n3)c(C=O)c2c1 | Active | Active | inactive | Active | 500 mg/kg | 11.5 mM | 0.92 mM | 314 ng·h/mL | Active | 2.2 ng/mL | 40.7 L/kg | Active | Active | 107 mL/min/kg | 0.9 mmol | – | – | – | – | –
CN(C)CCCNc1nc(-c2[nH]c3ccccc3c2C=O)nc2ccccc12 | – | – | inactive | – | – | – | – | – | – | – | – | – | – | – | – | 125 mL/min/kg | Active | 671 ng·h/mL | 20.8% | Active
